What was measured:
Type in all cases: functional, cell-based
A549 = assay: Cytotoxicity against human A549 cells after 24 hrs by MTT assay; conditions: A549, 24 h
Outline: (§1)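 Cells seeded at 1×10⁴ per well in complete medium and held 18 h at 37 °C, 5% CO₂. Medium then replaced with fresh medium containing test compounds or etoposide at 0.5, 1 and 2 μM, incubated 24 h at 37 °C. MTT dye added for 2 h, formazan solubilized in extraction buffer, absorbance read at 570 nm. Values mean±SD, three experiments in triplicate.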

MDA-MB-231 = assay: Cytotoxicity against human MDA-MB-231 cells after 24 hrs by MTT assay; conditions: MDA-MB-231, 24 h; outline: as §1
MCF7 = assay: Cytotoxicity against human MCF7 cells after 24 hrs by MTT assay; conditions: MCF7, 24 h; outline: as §1
DU-145 = assay: Cytotoxicity against human DU145 cells after 24 hrs by MTT assay; conditions: DU-145, 24 h; outline: as §1

SMILES	IC50 (A549)	IC50 (MDA-MB-231)	IC50 (MCF7)	IC50 (DU-145)
COc1cc(/C=C2\Oc3c(OC)cccc3C2=O)ccc1OCC(=O)N[C@@H]1c2cc3c(cc2[C@@H](c2cc(OC)c(OC)c(OC)c2)[C@H]2C(=O)OC[C@@H]21)OCO3	2990 nM	2600 nM	2350 nM	3980 nM
COc1cc([C@@H]2c3cc4c(cc3[C@@H](NC(=O)COc3ccc(/C=C5\Oc6ccccc6C5=O)cc3)[C@H]3COC(=O)[C@H]23)OCO4)cc(OC)c1OC	100 nM	450 nM	130 nM	970 nM
COc1ccc(/C=C2\Oc3c(OC)cccc3C2=O)cc1OCC(=O)N[C@@H]1c2cc3c(cc2[C@@H](c2cc(OC)c(OC)c(OC)c2)[C@H]2C(=O)OC[C@@H]21)OCO3	–	2180 nM	1870 nM	2330 nM
COc1cc([C@@H]2c3cc4c(cc3[C@@H](NC(=O)COc3ccc(/C=C5\Oc6c(OC)cccc6C5=O)cc3)[C@H]3COC(=O)[C@H]23)OCO4)cc(OC)c1OC	1560 nM	1680 nM	1980 nM	2090 nM
COc1ccc(/C=C2\Oc3ccccc3C2=O)cc1OCC(=O)N[C@@H]1c2cc3c(cc2[C@@H](c2cc(OC)c(OC)c(OC)c2)[C@H]2C(=O)OC[C@@H]21)OCO3	7230 nM	8230 nM	6230 nM	2550 nM
COc1cc(/C=C2\Oc3ccccc3C2=O)ccc1OCC(=O)N[C@@H]1c2cc3c(cc2[C@@H](c2cc(OC)c(OC)c(OC)c2)[C@H]2C(=O)OC[C@@H]21)OCO3	2750 nM	–	4510 nM	3820 nM
COc1cc([C@@H]2c3cc4c(cc3[C@@H](O[C@@H]3O[C@@H]5CO[C@@H](C)O[C@H]5[C@H](O)[C@H]3O)[C@H]3COC(=O)[C@H]23)OCO4)cc(OC)c1O [ETOPOSIDE]	–	–	2110 nM	1970 nM
COc1cc([C@@H]2c3cc4c(cc3[C@@H](NC(=O)COc3c(OC)cc(/C=C5\Oc6c(OC)cccc6C5=O)cc3OC)[C@H]3COC(=O)[C@H]23)OCO4)cc(OC)c1OC	1450 nM	870 nM	230 nM	1220 nM

Source: ChEMBL document CHEMBL4387779, “Design and synthesis of 4β-Acetamidobenzofuranone-podophyllotoxin hybrids and their anti-cancer evaluation” (Bioorg Med Chem Lett, 2019)
